Screening data: PubChem, several laboratories
CHO parental Ca: ATP-evoked calcium signal inhibitors, parental CHO, primary screen, counter-screen for OX1R antagonist project, cell-based, fluorescence, Fluo-8 calcium dye; parental CHO-K1, ATP-induced calcium, Fluo-8 fluorescence; inhibition, % at 5.6 µM; 330,000 compounds, 0.63% hits;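 active means inhibition above that plate's mean sample inhibition plus 3 SD, cut at about 26% in these data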;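 further: 0% = ATP-challenged DMSO wells and 100% = DMSO wells without ATP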
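Assay system: untransfected parental CHO cell line. Also added: ATP agonist challenge. Dosing: one dose, 5.6 µM nominal. Measured by: Fluo-8 fluorescence. Read-out: % inhibition. Benchmarks: ATP wells versus no-ATP DMSO wells. Repeats: no replicates.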
EP2 antag: human EP2 receptor antagonists, primary screen, TR-FRET cAMP, C6 glioma cells; Prostaglandin E2 receptor EP2 subtype (Homo sapiens), P43116; inhibition, % at 25 µM; AID 1422, 2008; C6 glioma cells expressing human EP2; cells stimulated with saturating PGE2; 260,000 compounds, 0.52% hits;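 active means percent inhibition above 40 after rounding to a whole number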;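 further: rat C6 glioma host cells with rolipram phosphodiesterase inhibitor present; the protocol text gives 20 µM as final concentration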
OX1R antag-1: antagonists of human orexin 1 receptor (OX1R). Orexin/Hypocretin receptor type 1 (Homo sapiens), O43613. OX1R-expressing cells, FRET antagonist read-out. inhibition, % at 6.6 µM. 330,000 compounds, 1.8% hits; in the data active means inhibition mostly above about 38%, no sharp cut-off; inactive means mostly below about 40%;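 further: 0% = agonist challenge alone and 100% = reference antagonist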
Target sequence (O43613 whole entry, looked up): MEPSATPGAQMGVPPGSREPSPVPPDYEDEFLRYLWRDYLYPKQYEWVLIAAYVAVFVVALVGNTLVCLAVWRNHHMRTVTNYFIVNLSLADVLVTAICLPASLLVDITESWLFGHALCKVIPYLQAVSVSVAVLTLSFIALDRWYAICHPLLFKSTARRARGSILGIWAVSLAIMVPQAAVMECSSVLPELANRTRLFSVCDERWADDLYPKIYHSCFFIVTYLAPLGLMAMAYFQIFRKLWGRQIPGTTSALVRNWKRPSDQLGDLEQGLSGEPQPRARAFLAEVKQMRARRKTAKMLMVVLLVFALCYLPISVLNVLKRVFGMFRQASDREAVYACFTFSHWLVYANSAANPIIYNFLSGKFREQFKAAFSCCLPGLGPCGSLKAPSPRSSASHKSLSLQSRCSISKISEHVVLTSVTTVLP
OX1R antag-2: OX1R (HCRTR1) antagonists, primary screen, fluorescence, CHO/OX1R cells, Fluo-8 calcium, orexin A; Orexin/Hypocretin receptor type 1 (Homo sapiens), O43613; Fluo-8 calcium fluorescence; inhibition, % at 5 µM; 330,000 compounds, 0.43% hits; AID 434989, 2010;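 active means inhibition above its plate's threshold, mean inhibition of all tested compounds on the plate plus 3 SD, cut at about 37% in these data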;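 further: 0% = orexin A challenge wells and 100% = SB-334867-A antagonist wells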
GPR7 antagonist: GPR7 receptor antagonists, primary screen, cell-based, fluorescence, single concentration. Neuropeptides B/W receptor type 1 (Homo sapiens), P48145. GPR7-expressing cells, fluorescence antagonist assay. inhibition, % at 4.4 µM. 290,000 compounds, 1.1% hits. AID 1861, 2009; in the data active means inhibition above about 16%, passing the limit was not always enough;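 further: cells stimulated with the agonist NPW; 0% = agonist with vehicle and 100% = vehicle without agonist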
EP2 modulator: EP2 receptor modulators, cAMP readout, primary screen, cell-based, HTRF cAMP, PGE2 stimulation; Prostaglandin E2 receptor EP2 subtype (Homo sapiens), P43116; EP2-expressing cells, cAMP HTRF FRET, PGE2 co-stimulation; induction, % at 25 µM; 260,000 compounds, 0.83% hits; AID 940, 2007;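 active means compounds whose cAMP rise, as percent of the full-agonist control response, exceeds 60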;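 further: rat C6 glioma line stably carrying human EP2 under a CMV promoter; the protocol text gives 20 µM as final concentration; 100% = response of wells given 1 µM PGE2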
* = called active by the depositor; . = no result shown; ! = repeats disagree. Only some compounds are listed: those with a hit (about 3.7% of all), similar ones and a draw of the others.

SMILES	CHO parental Ca	EP2 antag	OX1R antag-1	OX1R antag-2	GPR7 antagonist	EP2 modulator
CC(C)n1c(=N)c(C(=O)NCCc2ccccc2)cc2c(=O)n3ccccc3nc21	-17.5	13.3	55.4*	-16.3	5.3	-4.0
O=C(CN1C(=O)CCS(=O)(=O)c2ccccc21)NCCc1ccccc1	-3.1	.	12.1	-7.3	-6.5	.
S=C(Nc1ccc(Cl)cc1)NC1CC2CCCC(C1)N2C1CC1 (stereo unspecified)	-16.4	47.8*!	4.8	-2.6	-10.5	-95.8
O=C(O)c1ccc(N/N=C/C=C/c2ccccc2[N+](=O)[O-])cc1	9.1	10.8	-2.4	8.7	19.1*	-65.3
CCC(NC(C)C)C(O)c1ccc(O)c(O)c1 (stereo unspecified)	3.5	15.2	13.1	-5.6	-8.4	60.6*
COc1ccc(Nc2nc(N)nc(CSc3nnc(N)s3)n2)cc1	-4.4	1.8	9.9	-20.3	-4.9	-34.2
COc1ccc(/C=N/NC(=O)c2nn(-c3ccc(C)c(C)c3)c(=O)c3ccccc23)cc1	-14.4	13.0	16.8	-18.5	1.9	4.2
CCN(CC)CC(=O)Nc1cccc(S(=O)(=O)N2CCCC2)c1	2.2	5.2	21.6	-13.7	12.1	2.7
O=C1C=C(NCc2ccc(Cl)cc2Cl)C2(CCCCC2)O1	-9.0	6.7	20.1	-20.8	20.8*	-17.1
Nc1cc[n+](CC(=O)Nc2ccccc2)cc1	-6.0	7.6	10.9	-7.5	-4.0	24.2
Cc1cc(C(=O)Nc2ccc(Cl)cc2)c(C)n1Cc1cccs1	-21.4	19.2	15.2	-15.3	-5.5	-55.8
Cn1c(=O)c(C(=O)NNC(=O)c2cccc(Cl)c2)c(O)c2ccccc21	47.0*	.	18.9	43.9*	4.4	.
OC(c1ccccc1)(c1ccc(F)cc1)C(c1ccccc1)N1CCOCC1 (stereo unspecified)	-15.1	5.6	38.2	2.8	-22.2	60.6*
Cc1cc(C)c2[nH]c(=O)c(CN(Cc3ccco3)C(c3nnnn3C(C)(C)C)C(C)C)cc2c1 (stereo unspecified)	.	14.7	.	.	.	69.6*
CCCCNc1c(-c2ccc(SC(C)CC)c(OC)c2)nc2ccc(C)cn12 (stereo unspecified)	44.4*	.	67.8*	41.8	.	.
CC1CCCN(C2=C(NS(=O)(=O)c3ccc(Cl)cc3)C(=O)c3ccccc3C2=O)C1 (stereo unspecified)	-1.8	10.8	29.8	-19.8	8.5	4.5
CCOC(=O)CC(NC(=O)c1ccccc1F)c1ccc(C)cc1 (stereo unspecified)	-25.3	2.0	2.6	-20.8	-10.7	19.8
C/C(=N\NC(=O)c1nnn(-c2nonc2N)c1CSc1ccccc1)c1cccnc1	-22.1	.	9.8	-23.6	9.8	.
CC(C)(C)N1C(=O)Cc2c1nc(N)c1c(N)nc(N3CCCCC3CO)c(C#N)c21 (stereo unspecified)	-1.7	44.1*	11.9	-5.0	-4.0	-29.1
Cc1ccc(N/N=C2\CCS(=O)(=O)c3sccc32)cc1	-9.9	2.1	5.9	-3.2	2.4	-45.2
COCCNC(=O)NC(=O)CN1CCN(C(c2ccccc2)c2ccccc2)CC1	-14.2	8.5	14.3	-24.6	-7.7	-3.8
CCCOc1ccc(C(=O)NNC(=S)NC(=O)c2ccco2)cc1	70.0*	9.3	19.2	86.3*	13.9	-53.5
O=C(c1cc(Cl)nc2ccccc12)N1CCN(Cc2ccc3c(c2)OCO3)CC1	-20.6	.	4.3	-15.4	.	.
C/C(CCCO)=N/Nc1ccc([N+](=O)[O-])cc1[N+](=O)[O-]	4.1	4.0	43.9*	15.2	0.4	-19.5
O[C@@H](c1cc(-c2ccccc2)nc2c1ccc1ccccc12)[C@@H]1CCCCN1	.	84.3*	.	.	.	-11.4
SMILES	CHO parental Ca	EP2 antag	OX1R antag-1	OX1R antag-2	GPR7 antagonist	EP2 modulator
c1ccc(SC(Sc2ccccc2)c2ccc3c(c2)OCO3)cc1	.	41.5*	.	.	.	27.4
O=C(NCCc1cn2ccsc2n1)C1CCCCC1	-2.9	9.7	6.3	0.4	-8.6	3.3
Cc1ccc(C)c(S(=O)(=O)Nc2ccccc2C(=O)Nc2cc(C)on2)c1	-12.5	.	36.1*	-2.8	1.4	2.1
Fc1cccc(CNC2CCN(CCc3ccccc3)CC2)c1	.	.	.	.	0.6	.
CC(=O)Nc1ccc2nc(NC(=O)c3cccs3)sc2c1	-7.0	4.5	19.8	-8.6	-8.0	13.9
O=C(CCCOc1ccccc1)N1CCN(c2ccc(F)cc2)CC1	-10.1	11.1	24.2	-19.9	8.3	-19.0
O=C(O)CCn1c(SCc2cccc3ccccc23)nc2ccccc21	-8.0	6.6	68.0*	-25.9	3.8	-14.8
O=C(COC(=O)CSc1ccc([N+](=O)[O-])cc1)NCCCc1ccccc1	1.7	.	14.2	-2.6	-4.2	.
OCCCc1nc2n(n1)C(c1cccs1)C=C(c1ccc(Br)cc1)N2 (stereo unspecified)	38.7*	11.2	17.4	29.9	9.0	-29.1
C#CCOCCOCCOCCNc1nc(N2CCN(C(=O)C([C@@H](C)O)n3cc([C@@H](N)CCCCN)nn3)CC2)nc(N2CCN(C(=O)[C@H](CCC(=O)O)n3cc([C@@H](N)[C@H](C)CC)nn3)CC2)n1 (stereo partly specified)	-6.7	.	2.9	-6.9	.	.
N#Cc1ccsc1NC(=O)COC(=O)c1cc2ccccc2cc1O	-13.7	7.5	41.1*	-8.3	-6.3	-56.6
Cc1ccc(OCCSc2nc3ccccc3n2CCC(=O)O)cc1	-9.7	.	48.6*	11.7	-5.2	.
CSc1ccccc1NC(=O)c1cc(-c2cccs2)on1	-7.5	8.4	54.1*	-9.6	-2.3	23.3
Cc1cccc(OC(C)C(=O)OCC(=O)Nc2sccc2C(N)=O)c1 (stereo unspecified)	17.2	.	13.3	38.7	.	.
CC(C)C(c1nnnn1C(C)(C)C)N1CCC(Cc2ccccc2)CC1 (stereo unspecified)	41.8*	10.4	6.4	-4.7	0.6	15.4
CCC(c1nnnn1C1CCCC1)N(Cc1cccs1)Cc1cc2cc(OC)ccc2[nH]c1=O (stereo unspecified)	.	8.9	.	.	.	56.1
COc1ccc(C(=O)Nc2ccc3ccccc3n2)c(OC)c1OC	-17.3	.	57.1*	-1.2	-3.5	.
CCN(CC)S(=O)(=O)c1cc(C(=O)n2cccn2)c(Cl)cc1Cl	-1.6	-3.1	11.6	1.4	18.9*	5.6
Nc1ncnc2nc(SCCc3ccccc3)[nH]c12	4.1	7.8	7.4	1.6	-8.4	-3.6
COc1ccc(-c2cc(C(=O)Nc3c(C)n(C)n(-c4ccccc4)c3=O)c3ccccc3n2)cc1OC	-11.0	.	5.9	-14.6	-8.7	.
Cc1ccc(CN2CCSc3ccc(C(=O)NCc4ccccn4)cc32)cc1	-20.2	8.8	15.2	-24.8	5.7	61.2*
COc1ccc(-n2nc3ccccc3n2)cc1	-13.8	11.2	0.1	-8.9	6.7	9.8
Cc1cccc(C(=O)NNC(=O)c2c(O)c3ccccc3n(C)c2=O)c1	40.0*	.	20.6	12.9	-3.3	.
